# From ChEMBL document CHEMBL4673226, “Development of 5-Aminopyrazole-4-carboxamide-based Bumped-Kinase Inhibitors for Cryptosporidiosis Therapy” (J Med Chem, 2019)
# Activity calls are given as the source filed them. The calls are words filed in the database; no cut-off is given here.
# Assays:
# [1] = Protein binding in human plasma by dialysis method
# [2] = Toxicity in human CRL-8155 cells; format: cell-based
# [3] = Inhibition of Cryptosporidium parvum CDPK1 assessed as reduction in ATP consumption using BioSyntide-2 substrate incubated for 90 mins by luciferase reporter gene assay
# HepG2 = experiment: Toxicity in human HepG2 cells; format: cell-based
# Cryptosporidium parvum [4] = experiment: Antimicrobial activity against nano-luciferase-expressing Cryptosporidium parvum infected in human HCT8 cells incubated for 72 hrs by luciferase reporter gene assay; format: functional, organism-based; settings: HCT-8, 72 h
# [5] = Solubility in pH 6.5 solution
# [6] = Solubility in pH 2.0 solution
# [7] = Half life in mouse at 25 mg/kg, po; settings: in vivo
# [8] = Drug level in mouse fecus at 25 mg/kg, po; settings: read-out: Drug uptake, in vivo
# [9] = target: Proto-oncogene tyrosine-protein kinase Src (Homo sapiens, UniProt P12931); experiment: Inhibition of SRC (unknown origin); format: ADME
# Sequence of Proto-oncogene tyrosine-protein kinase Src (P12931 2-536 limits assumed): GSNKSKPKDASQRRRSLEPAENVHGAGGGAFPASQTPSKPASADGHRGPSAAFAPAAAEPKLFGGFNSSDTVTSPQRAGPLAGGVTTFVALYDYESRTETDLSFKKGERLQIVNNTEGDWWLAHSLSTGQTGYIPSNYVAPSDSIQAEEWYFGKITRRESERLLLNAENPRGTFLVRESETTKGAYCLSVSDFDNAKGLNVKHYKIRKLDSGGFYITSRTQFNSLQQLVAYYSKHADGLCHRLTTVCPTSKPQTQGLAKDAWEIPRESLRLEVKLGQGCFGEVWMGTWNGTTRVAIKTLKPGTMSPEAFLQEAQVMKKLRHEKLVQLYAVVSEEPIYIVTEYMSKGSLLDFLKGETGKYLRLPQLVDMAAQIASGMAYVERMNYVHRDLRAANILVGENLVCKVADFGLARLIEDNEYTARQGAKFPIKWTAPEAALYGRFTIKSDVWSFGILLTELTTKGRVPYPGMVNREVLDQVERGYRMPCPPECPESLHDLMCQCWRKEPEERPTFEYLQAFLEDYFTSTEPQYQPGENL
# [10] = target: Voltage-gated inwardly rectifying potassium channel KCNH2 (Homo sapiens, UniProt Q12809); experiment: Inhibition of human ERG by thallium flux assay
# Sequence of Voltage-gated inwardly rectifying potassium channel KCNH2 (Q12809 whole entry): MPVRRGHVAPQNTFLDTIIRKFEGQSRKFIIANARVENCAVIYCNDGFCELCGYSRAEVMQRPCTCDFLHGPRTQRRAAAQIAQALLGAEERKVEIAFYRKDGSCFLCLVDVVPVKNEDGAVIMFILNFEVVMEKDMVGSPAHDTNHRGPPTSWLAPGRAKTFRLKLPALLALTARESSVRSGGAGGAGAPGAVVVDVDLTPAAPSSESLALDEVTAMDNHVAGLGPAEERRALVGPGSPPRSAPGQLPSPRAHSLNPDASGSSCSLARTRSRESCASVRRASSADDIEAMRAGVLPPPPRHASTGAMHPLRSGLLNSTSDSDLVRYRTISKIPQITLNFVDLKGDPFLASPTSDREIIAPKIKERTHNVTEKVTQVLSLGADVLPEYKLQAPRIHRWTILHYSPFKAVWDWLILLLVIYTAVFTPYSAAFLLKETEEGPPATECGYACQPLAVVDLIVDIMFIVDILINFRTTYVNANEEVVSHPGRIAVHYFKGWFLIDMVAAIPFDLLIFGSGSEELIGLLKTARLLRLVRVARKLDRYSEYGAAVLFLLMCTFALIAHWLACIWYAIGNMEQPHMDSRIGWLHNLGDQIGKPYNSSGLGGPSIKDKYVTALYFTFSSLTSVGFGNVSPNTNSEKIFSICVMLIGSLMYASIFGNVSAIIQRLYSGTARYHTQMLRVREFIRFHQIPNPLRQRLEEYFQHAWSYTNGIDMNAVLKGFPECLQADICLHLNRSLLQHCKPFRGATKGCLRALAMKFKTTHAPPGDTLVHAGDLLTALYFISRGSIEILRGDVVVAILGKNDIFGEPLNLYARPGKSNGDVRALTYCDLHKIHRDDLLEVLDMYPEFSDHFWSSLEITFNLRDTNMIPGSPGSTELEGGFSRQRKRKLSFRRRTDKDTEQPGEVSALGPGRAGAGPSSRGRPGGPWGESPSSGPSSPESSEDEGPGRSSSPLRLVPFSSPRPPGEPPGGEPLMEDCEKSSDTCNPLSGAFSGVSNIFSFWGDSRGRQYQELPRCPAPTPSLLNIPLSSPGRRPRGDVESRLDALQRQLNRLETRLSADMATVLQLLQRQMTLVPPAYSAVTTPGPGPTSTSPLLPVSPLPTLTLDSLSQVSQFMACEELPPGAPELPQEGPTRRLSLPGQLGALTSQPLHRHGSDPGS
# [11] = Clearance in mouse at 25 mg/kg, po; format: ADME, organism-based; settings: in vivo
# in vivo [12] = settings: mouse, po, 25 mg/kg
# in vivo [13] = settings: mouse, po, 25 mg/kg; remark: listed apart in the source
# [14] = AUC in mouse at 25 mg/kg, po; format: ADME, organism-based; set-up: dose 25 mg/kg; settings: in vivo
# Cryptosporidium parvum [15] = experiment: Antimicrobial activity against nano-luciferase-expressing Cryptosporidium parvum infected in IFN-gamma KO B6.129S7-Ifngtm1Ts/J mouse assessed as log reduction of infection at 20 mg/kg, po BID for 5 days beginning on day 6 post infection relative untreated control; format: functional, organism-based; settings: time 5.0 day
# Cryptosporidium parvum [16] = experiment: Antimicrobial activity against nano-luciferase-expressing Cryptosporidium parvum infected in IFN-gamma KO B6.129S7-Ifngtm1Ts/J mouse assessed as log reduction of infection at 60 mg/kg, po QD for 5 days beginning on day 6 post infection relative untreated control; settings: time 5 day
# [17] = Protein binding in mouse plasma by dialysis method
# Cryptosporidium parvum [18] = experiment: Antimicrobial activity against nano-luciferase-expressing Cryptosporidium parvum infected in IFN-gamma KO B6.129S7-Ifngtm1Ts/J mouse assessed as log reduction of infection at 10 mg/kg, po BID for 5 days beginning on day 6 post infection relative untreated control; format: functional, organism-based; settings: time 5.0 day
# Cryptosporidium parvum [19] = experiment: Antimicrobial activity against nano-luciferase-expressing Cryptosporidium parvum infected in IFN-gamma KO B6.129S7-Ifngtm1Ts/J mouse assessed as log reduction of infection at 15 mg/kg, po QD for 5 days beginning on day 6 post infection relative untreated control; format: functional, organism-based; settings: time 5.0 day
# [20] = Plasma concentration in mouse at 100 mg/kg, po QD for 3 days measured on pre dose by LC-MS/MS analysis
# [21] = Toxicity in mouse assessed as induction of lack of grooming at 250 mg/kg, po QD for 7 days; format: organism-based; settings: in vivo, 168 h, time 7 day
# [22] = Toxicity in mouse assessed as effect on organ parameters at 100 to 250 mg/kg, po QD for 7 days by histological analysis; format: organism-based; settings: in vivo, 168 h, dose 100-250 mg/kg, time 7 day
# [23] = Plasma concentration in mouse at 250 mg/kg, po QD for 7 days measured after 72 hrs by LC-MS/MS analysis
# [24] = Plasma concentration in mouse at 250 mg/kg, po QD for 7 days measured after 24 hrs by LC-MS/MS analysis
# [25] = Plasma concentration in mouse at 250 mg/kg, po QD for 5 days measured after 2 hrs by LC-MS/MS analysis
# Cryptosporidium parvum [26] = experiment: Antimicrobial activity against nano-luciferase-expressing Cryptosporidium parvum infected in IFN-gamma KO B6.129S7-Ifngtm1Ts/J mouse assessed as log reduction of infection at 30 mg/kg, po QD for 5 days beginning on day 6 post infection relative untreated control; format: functional, organism-based; settings: time 5.0 day
# [27] = Plasma concentration in mouse at 250 mg/kg, po QD for 7 days measured after 48 hrs by LC-MS/MS analysis
# [28] = Plasma concentration in mouse at 100 mg/kg, po QD for 7 days measured after 48 hrs by LC-MS/MS analysis; format: ADME, organism-based; settings: time 7 day
# Summary of the method: (§1)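 Multiple-dose oral tolerability study in mice at 100 or 250 mg/kg over 7 days. Plasma was taken 2 h after dose 2, before dose 3, 2 h after dose 5, and 24, 48 and 72 h after dose 7. Drug was quantified by LC-MS/MS. Blood and organs were collected after the final dose.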
# [29] = Plasma concentration in mouse at 250 mg/kg, po QD for 2 days measured after 2 hrs by LC-MS/MS analysis
# [30] = Plasma concentration in mouse at 100 mg/kg, po QD for 5 days measured after 2 hrs by LC-MS/MS analysis; format: ADME, organism-based; settings: time 5 day; summary of the method: as §1
# [31] = mouse, in vivo, po, 30 mg/kg, 96 h
# [32] = Plasma concentration in mouse at 250 mg/kg, po QD for 3 days measured on pre dose by LC-MS/MS analysis
# [33] = Toxicity in mouse at 100 mg/kg, po QD for 7 days; format: organism-based; settings: in vivo, 168 h, time 7 day
# [34] = Clearance in mouse at 10 mg/kg, po; format: ADME, organism-based; settings: in vivo
# [35] = Plasma concentration in mouse at 100 mg/kg, po QD for 7 days measured after 72 hrs by LC-MS/MS analysis; format: ADME, organism-based; settings: time 7 day; summary of the method: as §1
# [36] = Toxicity in mouse at 100 to 250 mg/kg, po; format: organism-based; settings: in vivo, dose 100-250 mg/kg
# Summary of the method: (§2)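 Escalating single oral doses were given to mice until toxicity signs appeared. Regimens were 100, 150, 200 and 250 mg/kg, and 150, 200, 300, 400 and 600 mg/kg. Escalation was limited by solubility in the dosing solution.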
# [37] = AUC in mouse at 10 mg/kg, po; format: ADME, organism-based; set-up: dose 10 mg/kg; settings: in vivo
# [38] = Plasma concentration in mouse at 100 mg/kg, po QD for 2 days measured after 2 hrs by LC-MS/MS analysis; format: ADME, organism-based; settings: time 2 day; summary of the method: as §1
# [39] = Toxicity in mouse assessed as effect on serum chemistry parameters at 100 to 250 mg/kg, po QD for 7 days; format: organism-based; settings: in vivo, 168 h, dose 100-250 mg/kg, time 7 day
# [40] = Plasma concentration in mouse at 100 mg/kg, po QD for 7 days measured after 24 hrs by LC-MS/MS analysis; format: ADME, organism-based; settings: time 7 day; summary of the method: as §1
# [41] = Toxicity in mouse assessed as effect on CBC parameters at 100 to 250 mg/kg, po QD for 7 days; format: organism-based; settings: in vivo, 168 h, dose 100-250 mg/kg, time 7 day
# [42] = Toxicity in mouse assessed as induction of lethargy at 250 mg/kg, po QD for 7 days; format: organism-based; settings: in vivo, 168 h, time 7 day
# [43] = Toxicity in mouse assessed as induction of distress at 100 to 250 mg/kg, po; format: organism-based; settings: in vivo, dose 100-250 mg/kg; summary of the method: as §2
# Cryptosporidium parvum [44] = experiment: Antimicrobial activity against nano-luciferase-expressing Cryptosporidium parvum infected in IFN-gamma KO B6.129S7-Ifngtm1Ts/J mouse assessed as log reduction of infection at 25 mg/kg, po QD for 5 days beginning on day 6 post infection relative untreated control; format: functional; settings: time 5 day
smiles,measurement,setting,value
CC(CCO)n1nc(-c2cnc3cc(OC4CC4)ccc3c2)c(C(N)=O)c1N (stereo not drawn),fraction unbound,[1],0.49
same,Activity,[2],Non-Toxic
same,IC50,[3],2 nM
same,Activity,HepG2,Non-Toxic
same,EC50,Cryptosporidium parvum [4],430 nM
same,solubility,[5]; pH 6.5 solution,> 100 µM
same,solubility,[6]; pH 2.0 solution,> 100 µM
same,half-life,[7],2.05 h
same,concentration,[8],4.5 µM
same,IC50,[9],> 10000 nM
same,IC50,[10],> 30000 nM
same,CL/F,[11],0.1 mL/min
same,Cmax,in vivo [12],69.2 µM
same,Tmax,in vivo [13],0.5 h
same,AUC,[14],11769 µmol·min/L
CCOc1ccc2cc(-c3nn(C(C)(C)CO)c(N)c3C(N)=O)ccc2n1,PPB,[1],84%
same,Activity,Cryptosporidium parvum [15],inactive
same,Activity,[2],Non-Toxic
same,IC50,[3],3.1 nM
same,Activity,HepG2,Non-Toxic
same,solubility,[5]; buffer,> 100 µM
same,solubility,[6]; buffer,> 100 µM
same,FC,Cryptosporidium parvum [16],3.15
same,PPB,[17],80%
same,Activity,Cryptosporidium parvum [18],inactive
same,concentration,[8],0.41 µM
same,IC50,[9],> 10000 nM
same,CL/F,[11],0.4 mL/min
same,AUC,[14],11412.6 µmol·min/L
CC(CCO)n1nc(-c2ccc3nc(OC4CC4)ccc3c2)c(C(N)=O)c1N (stereo not drawn),Activity,[2],Non-Toxic
same,IC50,[3],5.9 nM
same,Activity,HepG2,Non-Toxic
same,EC50,Cryptosporidium parvum [4],600 nM
same,solubility,[5]; pH 6.5 solution,98 µM
same,solubility,[6]; pH 2.0 solution,> 100 µM
same,fraction unbound,[17],0.23
same,half-life,[7],1.42 h
same,IC50,[9],> 10000 nM
same,IC50,[10],> 30000 nM
same,CL/F,[11],0.7 mL/min
same,Cmax,in vivo [12],8.5 µM
same,Tmax,in vivo [13],0.667 h
same,AUC,[14],1154.1 µmol·min/L
CC(C)(C)n1nc(-c2ccc3cc(OC4CC4)ccc3c2)c(C(N)=O)c1N,Activity,Cryptosporidium parvum [19],inactive
same,PPB,[1],82%
same,concentration at 72 h,[20],19.9 µM
same,Activity,[21],Toxic
same,Activity,[22],Non-Toxic
same,Activity,[2],Non-Toxic
same,IC50,[3],4.3 nM
same,concentration at 168 h,[23],0.7 µM
same,concentration at 168 h,[24],24.6 µM
same,concentration at 120 h,[25],72.2 µM
same,Activity,HepG2,Non-Toxic
same,solubility,[5]; buffer,65 µM
same,Activity,Cryptosporidium parvum [26],Active
same,concentration at 168 h,[27],2.3 µM
same,solubility,[6]; buffer,83 µM
same,FC,Cryptosporidium parvum [16],3.52
same,concentration at 168 h,[28],4.8 µM
same,PPB,[17],95%
same,concentration at 48 h,[29],40.1 µM
same,concentration at 120 h,[30],49.2 µM
same,Cmax,[31],28.8 µM
same,concentration at 72 h,[32],36.1 µM
same,Activity,[33],Non-Toxic
same,CL/F,[34],0.5 mL/min
same,concentration at 168 h,[35],0.3 µM
same,concentration,[8],0.42 µM
same,Activity,[36],Non-Toxic
same,AUC,[37],9098 µmol·min/L
same,IC50,[9],> 10000 nM
same,concentration at 48 h,[38],36.6 µM
same,Activity,[39],Non-Toxic
same,concentration at 168 h,[40],26.4 µM
same,Activity,[41],Non-Toxic
same,Activity,[42],Toxic
same,Activity,[43],Non-Toxic
CCOc1ccc2cc(-c3nn(C(C)(C)CO)c(N)c3C(N)=O)ccc2c1,Activity,[2],Non-Toxic
same,IC50,[3],9 nM
same,log reduction,Cryptosporidium parvum [44],0.81
same,Activity,HepG2,Non-Toxic
same,solubility,[5]; buffer,8 µM
same,solubility,[6]; buffer,18.8 µM
same,concentration,[8],7.1 µM
same,IC50,[9],> 10000 nM
same,CL/F,[11],0.2 mL/min
same,AUC,[14],9365 µmol·min/L
CCOc1ccc2cc(-c3nn(CC4CC4)c(N)c3C(N)=O)ccc2c1,PPB,[1],95%
same,Activity,[2],Non-Toxic
same,IC50,[3],0.03 nM
same,log reduction,Cryptosporidium parvum [44],0.76
same,Activity,HepG2,Non-Toxic
same,PPB,[17],97%
same,concentration,[8],54 µM
same,IC50,[9],10000 nM
same,CL/F,[11],0.5 mL/min
same,AUC,[14],2800.8 µmol·min/L
